Data reported in ChEMBL document CHEMBL4017487, “Design and Synthesis of γ- and δ-Lactam M1 Positive Allosteric Modulators (PAMs): Convulsion and Cholinergic Toxicity of an M1-Selective PAM with Weak Agonist Activity” (J Med Chem, 2017).

What was measured:
[1] = molecular target: T1, Muscarinic acetylcholine receptor M1 (Homo sapiens, UniProt P11229); assay: Agonist activity at human muscarinic acetylcholine receptor M1 expressed in CHO cells assessed as increase in calcium mobilization incubated for 10 mins by Fluo-8-AM dye based FLIPR assay; assay type: cell-based
T1 sequence (P11229 whole entry): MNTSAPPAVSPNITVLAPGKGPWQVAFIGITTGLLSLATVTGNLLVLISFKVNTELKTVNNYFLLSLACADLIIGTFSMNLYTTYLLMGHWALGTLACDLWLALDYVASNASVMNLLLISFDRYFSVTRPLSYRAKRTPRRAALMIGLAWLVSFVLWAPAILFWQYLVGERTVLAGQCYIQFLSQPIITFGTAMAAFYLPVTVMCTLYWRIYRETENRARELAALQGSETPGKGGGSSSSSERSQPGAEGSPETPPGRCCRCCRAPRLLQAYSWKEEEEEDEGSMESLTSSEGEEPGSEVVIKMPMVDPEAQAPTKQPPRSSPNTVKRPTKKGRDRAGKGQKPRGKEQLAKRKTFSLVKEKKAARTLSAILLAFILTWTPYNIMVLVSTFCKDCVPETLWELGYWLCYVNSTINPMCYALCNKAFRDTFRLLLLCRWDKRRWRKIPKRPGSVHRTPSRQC
Outline: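 M1 FLIPR calcium mobilization run in agonist mode (compound added without the EC20 ACh used in PAM mode). Top concentration 10 μM. EC50 values are geometric means of at least three experiments.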

[2] = molecular target: T1, Muscarinic acetylcholine receptor M1; assay: Positive allosteric modulation of human muscarinic acetylcholine receptor M1 expressed in CHO cells assessed as increase in acetylcholine-induced calcium mobilization preincubated for 10 mins followed by acetylcholine addition by Fluo-8-AM dye based FLIPR assay; assay type: ADME, cell-based
Outline: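 M1 potentiation (PAM) format: calcium mobilization read on a FLIPR plate reader with an EC20 concentration of ACh present. EC50 is the geometric mean of at least three experiments.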

[3] = molecular target: T1, Muscarinic acetylcholine receptor M1; assay: Displacement of [3H]PT-1284 human muscarinic acetylcholine receptor M1 expressed in CHO cell membranes after 90 mins scintillation counting method
[4] = molecular target: T1, Muscarinic acetylcholine receptor M1; assay: Agonist activity at human muscarinic acetylcholine receptor M1 expressed in CHO cells assessed as increase in calcium mobilization at 13 uM incubated for 10 mins by Fluo-8-AM dye based FLIPR assay relative to control; assay type: cell-based; details: read-out: %max
[5] = test system: Mus musculus; assay: In vivo agonist activity at muscarinic acetylcholine receptor M1 in C57BL/6 mouse assessed as unbound brain concentration required to show 2 fold increase in IP1 accumulation in striatum at 1 to 10 mg/kg, sc measured after 2 hrs; assay type: organism-based
Outline: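 Cb,u giving a 2-fold rise in striatal IP1 in C57BL/6 mice, estimated by interpolation of individual-mouse IP1 versus free brain exposure data.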

[6] = test system: Rattus norvegicus; assay: Toxicity in rat assessed as unbound Cmax in plasma required to show convulsions at 45 mg/kg, po administered as single dose; assay type: organism-based; details: in vivo
[7] = (§1) Ratio of unbound Cmax in rat brain assessed as convulsions at 45 mg/kg, po administered as single dose to unbound brain concentration for agonist activity at muscarinic acetylcholine receptor M1 in C57BL/6 mouse assessed as required to show 2 fold increase in IP1 accumulation in striatum at 1 to 10 mg/kg, sc; assay type: organism-based
[8] = Ratio of unbound AUC in rat brain to plasma at 45 mg/kg, po administered as single dose; assay type: ADME, organism-based
Outline: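 Rats, 3 per sex, received a single oral 45 mg/kg dose as a nanosuspension in 1.25% w/v hydroxypropyl cellulose SL with 0.05% docusate sodium in purified water. The brain/plasma ratio is the AUC ratio of unbound drug in brain to unbound drug in plasma. It was used to estimate unbound brain levels from measured unbound plasma Cmax.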

[9] = test system: Rattus norvegicus; assay: Toxicity in rat assessed as unbound Cmax in brain required to show convulsions at 45 mg/kg, po administered as single dose; assay type: organism-based; details: in vivo
[10] = Intrinsic clearance in human liver microsomes; assay type: ADME, microsome; details: read-out: CLH
[11] = test system: MDR1; assay: Efflux ratio of permeability from basolateral to apical side over apical to basolateral side in MDCK1 cells expressing MDR1; assay type: ADME, cell-based, Canis lupus familiaris; details: dog, MDCK-MDR1
Outline: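 MDCKI-MDR1 cells (MDCK epithelial line transfected with MDR1/P-gp; from the NIH). Permeability measured as a rate in 10−6 cm/s in both directions; value is the BA/AB ratio.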

[12] = molecular target: Cytochrome P450 3A4 (Homo sapiens, UniProt P08684); assay: Time dependent inhibition of CYP3A4 (unknown origin) by high throughput assay relative to 2-((3R,4S)-3-Hydroxytetrahydro-2H-pyran-4-yl)-5-methyl-6-(4-(oxazol-4-yl)benzyl)isoindolin-1-one; assay type: ADME
Cytochrome P450 3A4, sequence (P08684 whole entry): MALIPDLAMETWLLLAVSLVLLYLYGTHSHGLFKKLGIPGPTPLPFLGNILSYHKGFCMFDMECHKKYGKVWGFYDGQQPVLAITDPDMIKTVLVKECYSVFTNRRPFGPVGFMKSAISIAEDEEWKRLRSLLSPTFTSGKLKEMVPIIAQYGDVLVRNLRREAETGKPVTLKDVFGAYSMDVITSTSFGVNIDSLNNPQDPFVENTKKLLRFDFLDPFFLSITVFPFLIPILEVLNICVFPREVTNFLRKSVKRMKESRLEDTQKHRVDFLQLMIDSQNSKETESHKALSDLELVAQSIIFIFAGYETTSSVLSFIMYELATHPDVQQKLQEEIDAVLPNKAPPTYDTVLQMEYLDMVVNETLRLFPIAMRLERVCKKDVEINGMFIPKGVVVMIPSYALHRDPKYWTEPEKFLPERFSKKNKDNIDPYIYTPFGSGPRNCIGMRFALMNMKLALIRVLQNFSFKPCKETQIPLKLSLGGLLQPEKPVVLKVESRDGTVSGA

[13] = as §1, with “in dog” for “in rat”, “at 15” for “at 45”; assay type: organism-based
[14] = test system: Canis familiaris; assay: Toxicity in dog assessed as unbound Cmax in brain required to show convulsions at 15 mg/kg, po administered as single dose using spray dried dispersion formulation; assay type: organism-based, Canis lupus familiaris; details: in vivo
[15] = test system: Canis familiaris; assay: Toxicity in dog assessed as unbound Cmax in plasma required to show convulsions at 15 mg/kg, po administered as single dose using spray dried dispersion formulation; assay type: organism-based, Canis lupus familiaris; details: in vivo

SMILES	EC50 [2] [µM]	CLint scaled [10] [mL/min/kg]	efflux ratio [11]	also measured
Cc1ccc(Cc2cc3c(=O)n([C@H]4CCCC[C@@H]4O)cnc3c3ccccc23)cn1 [MK-7622]	0.063			EC50 [1]: > 2 µM; Ki [3]: 0.008 µM; Emax at 13 µM [4]: 62%; Drug uptake(free) [5]: 4 nM; fCmax [6]: 550 nM; selectivity ratio [7]: 33; Kp uu [8]: 0.24; fCmax [9]: 130 nM
Cc1cc2c(cc1Cc1ccc(-c3cscn3)cc1)C(=O)N([C@H]1CCOC[C@@H]1O)CC2	0.007	25	12	
Cc1nc(-c2ccc(Cc3cc4c(cc3C)CCN([C@H]3CCOC[C@@H]3O)C4=O)cc2)co1	0.023	21	14	
Cn1ccc(-c2ccc(Cn3cc(C(=O)N[C@H]4CCOC[C@@H]4O)c4ncccc43)cc2)n1				Drug uptake(free) [5]: 32 nM
Cc1nc(-c2ccc(Cc3cc4c(cc3C)CN([C@H]3CCOC[C@@H]3O)C4=O)cc2)co1	0.05	13	11	
Cc1cnc(C(=O)N[C@H]2CCOC[C@@H]2O)cc1Cc1ccc(-c2cscn2)cc1				EC50 [1]: > 4 µM; Ki [3]: 0.019 µM; selectivity ratio [13]: 20; Emax at 13 µM [4]: 34%; Drug uptake(free) [5]: 14 nM; selectivity ratio [7]: > 29; fCmax [14]: 290 nM; fCmax [15]: 950 nM
Cc1cc2c(cc1Cc1ccc(-c3cscn3)cc1)C(=O)N([C@H]1CCOC[C@@H]1O)C2	0.024	10	11	
Cc1cc2c(cc1Cc1ccc(-c3cnn(C)c3)cc1)C(=O)N([C@H]1CCOC[C@@H]1O)C2	0.027	15	7.6	

More lines, main results first:

EC50 [2] [µM]	CLint scaled [10] [mL/min/kg]	efflux ratio [11]	SMILES	also measured
0.068	< 8	53	Cc1cc2c(cc1Cc1ccc(-n3ccnc3)cc1)C(=O)N([C@H]1CCOC[C@@H]1O)C2	
0.036	< 8	18	Cc1cc2c(cc1Cc1ccc(-n3cccn3)cc1)C(=O)N([C@H]1CCOC[C@@H]1O)C2	
0.026	13	2.7	Cc1cc2c(cc1Cc1ccc(-c3cocn3)cc1)C(=O)N([C@H]1CCOC[C@@H]1O)CC2	fold change (FC) [12]: 6
0.018	15	11	Cc1cc2c(cc1Cc1ccc(-n3cccn3)cc1)C(=O)N([C@H]1CCOC[C@@H]1O)CC2	
0.045	30	63	Cc1cn(-c2ccc(Cc3cc4c(cc3C)CN([C@H]3CCOC[C@@H]3O)C4=O)cc2)cn1	
